Results from ChEMBL document CHEMBL3826878, “Design, synthesis, molecular docking and biological evaluation of thiophen-2-iminothiazolidine derivatives for use against Trypanosoma cruzi” (Bioorg Med Chem, 2016).

Experiments:
Cruzipain = Cruzipain (Trypanosoma cruzi, UniProt P25779); experiment: Inhibition of Trypanosoma cruzi cruzain using Z-Phe-Arg-aminomethylcoumarin as substrate measured after 5 mins by spectrofluorimetry
Procedure, shortened: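 IC50 for cruzain: 10 min enzyme–compound pre-incubation, then 0.5 nM cruzain with 2.5 uM Z-FR-AMC in 0.1 M sodium acetate pH 5.5, 0.1 mM beta-mercaptoethanol, 0.01% Triton X-100, fluorescence over 5 min; at least nine compound concentrations in triplicate, two independent experiments, curves fitted for IC50.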

Trypanosoma cruzi [1] = experiment: Antitrypanosomal activity against amastigote stage of Trypanosoma cruzi CA-I/72 infected in mouse C2C12 cells at 10 uM measured after 3 days by DAPI staining-based assay relative to control; assay type: functional; conditions: CA-I/72, C2C12, 72 h
Procedure, shortened: (§1)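 T. cruzi CA-I/72 trypomastigotes harvested from infected C2C12 myocytes 7 days post-infection, mixed with C2C12 cells (1:15 host:parasite), treated immediately with serially diluted compound; 3 days incubation, paraformaldehyde fixation, DAPI staining, automated high-content imaging. Activity normalized to untreated wells and 10 uM benznidazole; host viability as C2C12 count relative to untreated wells.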

[2] = biological target: Cruzipain (Trypanosoma cruzi) (UniProt P25779); experiment: Inhibition of Trypanosoma cruzi cruzain at 50 uM using Z-Phe-Arg-aminomethylcoumarin as substrate measured after 5 mins in presence of BSA by spectrofluorimetry
Cruzipain (Trypanosoma cruzi), sequence (P25779 123-467 limits assumed): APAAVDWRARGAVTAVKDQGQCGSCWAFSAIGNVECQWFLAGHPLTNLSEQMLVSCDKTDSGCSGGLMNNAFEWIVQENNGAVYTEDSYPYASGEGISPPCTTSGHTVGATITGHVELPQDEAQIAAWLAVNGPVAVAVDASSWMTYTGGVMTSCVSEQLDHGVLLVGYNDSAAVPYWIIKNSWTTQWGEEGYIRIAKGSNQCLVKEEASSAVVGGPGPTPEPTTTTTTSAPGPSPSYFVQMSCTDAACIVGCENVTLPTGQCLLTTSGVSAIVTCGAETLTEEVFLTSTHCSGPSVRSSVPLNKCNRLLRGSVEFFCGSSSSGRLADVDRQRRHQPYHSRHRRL
Procedure, shortened: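 Cruzain aggregation test: compound pre-incubated with 2 mg/mL BSA, then cruzain (0.5 nM) activity on 2.5 uM Z-FR-AMC in 0.1 M sodium acetate pH 5.5, 0.1 mM beta-mercaptoethanol, 0.01% Triton X-100, monitored 5 min by fluorescence; inhibition from initial rate against DMSO control.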

[3] = biological target: Cruzipain (Trypanosoma cruzi) (UniProt P25779); experiment: Inhibition of Trypanosoma cruzi cruzain at 100 uM pre-incubated for 10 mins followed by addition of Z-Phe-Arg-aminomethylcoumarin as substrate measured after 5 mins by spectrofluorimetry
Procedure, shortened: (§2)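 Recombinant cruzain (0.5 nM, MMTS-protected, anion-exchange purified) in 0.1 M sodium acetate pH 5.5 with 0.1 mM beta-mercaptoethanol and 2.5 uM Z-FR-AMC, read fluorimetrically over 5 min; activity from initial rate versus DMSO control. Triton X-100 0.01% standard; detergent-sensitivity tests used 0.01% vs 0.1%. Run with and without 10 min pre-incubation; two independent experiments in triplicate; E64 100 uM positive control.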

[4] = biological target: Cruzipain (Trypanosoma cruzi) (UniProt P25779); experiment: Inhibition of Trypanosoma cruzi cruzain at 100 uM using Z-Phe-Arg-aminomethylcoumarin as substrate measured after 5 mins by spectrofluorimetry; procedure, shortened: as §2
[5] = biological target: Cruzipain (Trypanosoma cruzi) (UniProt P25779); experiment: Inhibition of Trypanosoma cruzi cruzain at 50 uM using Z-Phe-Arg-aminomethylcoumarin as substrate measured after 5 mins in presence of 0.01% triton by spectrofluorimetry; procedure, shortened: as §2
Trypanosoma cruzi [6] = experiment: Antitrypanosomal activity against trypomastigote stage of Trypanosoma cruzi Y at 25 uM measured after 24 hrs using propidium iodide by neubauer chamber method relative to control; assay type: functional
Procedure, shortened: (§3)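 Y strain trypomastigotes from LLC-MK2 culture supernatant, 4.0 × 10^5 per well, exposed to five compound concentrations (DMSO solutions) for 24 h at 37 °C, 5% CO2; propidium iodide 400 ng/mL for 5 min, then viable motile parasites counted in a Neubauer chamber. Percent inhibition versus untreated cultures.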

[7] = biological target: Cruzipain (Trypanosoma cruzi) (UniProt P25779); experiment: Inhibition of Trypanosoma cruzi cruzain at 50 uM using Z-Phe-Arg-aminomethylcoumarin as substrate measured after 5 mins in presence of 0.1% triton by spectrofluorimetry; procedure, shortened: as §2
[8] = biological target: Cruzipain (Trypanosoma cruzi) (UniProt P25779); experiment: Inhibition of Trypanosoma cruzi cruzain at 50 uM using Z-Phe-Arg-aminomethylcoumarin as substrate measured after 5 mins by spectrofluorimetry; procedure, shortened: as §2
Trypanosoma cruzi [9] = experiment: Antitrypanosomal activity against amastigote stage of Trypanosoma cruzi CA-I/72 infected in mouse C2C12 cells measured after 3 days by DAPI staining-based assay; assay type: functional, organism-based; conditions: CA-I/72, C2C12, 72 h; procedure, shortened: as §1
[10] = biological target: Cruzipain (Trypanosoma cruzi) (UniProt P25779); experiment: Inhibition of Trypanosoma cruzi cruzain at 6.25 uM using Z-Phe-Arg-aminomethylcoumarin as substrate measured after 5 mins in presence of 0.01% triton by spectrofluorimetry; procedure, shortened: as §2
[11] = (§4) Cytotoxicity against mouse J774 cells assessed as cell viability at 10 uM measured after 24 hrs by MTT assay; assay type: cell-based; conditions: J774 cells, read-out: Activity
Procedure, shortened: (§5)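 J774 macrophages seeded in RPMI-1640 with 10% FBS for 16 hours, exposed 24 h at 37 °C to compound (10–100 umol/L range) in 0.01% DMSO vehicle; MTT (5 mg/mL) 4 h, formazan dissolved in DMSO, absorbance 540 nm. Viability as percent of untreated cells; three wells per treatment.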

[12] = biological target: Cruzipain (Trypanosoma cruzi) (UniProt P25779); experiment: Inhibition of Trypanosoma cruzi cruzain at 6.25 uM using Z-Phe-Arg-aminomethylcoumarin as substrate measured after 5 mins in presence of 0.1% triton by spectrofluorimetry; procedure, shortened: as §2
[13] = biological target: Cruzipain (Trypanosoma cruzi) (UniProt P25779); experiment: Inhibition of Trypanosoma cruzi cruzain at 100 uM using Z-Phe-Arg-aminomethylcoumarin as substrate measured after 5 mins in presence of 0.1% triton by spectrofluorimetry; procedure, shortened: as §2
[14] = biological target: Cruzipain (Trypanosoma cruzi) (UniProt P25779); experiment: Inhibition of Trypanosoma cruzi cruzain at 100 uM using Z-Phe-Arg-aminomethylcoumarin as substrate measured after 5 mins in presence of 0.01% triton by spectrofluorimetry; procedure, shortened: as §2
J774 = experiment: as §4; assay type: cell-based; conditions: j774, 24 h, 10 µM; procedure, shortened: as §5
[15] = biological target: Cruzipain (Trypanosoma cruzi) (UniProt P25779); experiment: Inhibition of Trypanosoma cruzi cruzain at 50 uM pre-incubated for 10 mins followed by addition of Z-Phe-Arg-aminomethylcoumarin as substrate measured after 5 mins by spectrofluorimetry; procedure, shortened: as §2
Trypanosoma cruzi [16] = experiment: Antitrypanosomal activity against trypomastigote stage of Trypanosoma cruzi Y measured after 24 hrs using propidium iodide by neubauer chamber method; assay type: functional, organism-based; procedure, shortened: as §3
[17] = biological target: Cruzipain (Trypanosoma cruzi) (UniProt P25779); experiment: Inhibition of Trypanosoma cruzi cruzain at 25 uM using Z-Phe-Arg-aminomethylcoumarin as substrate measured after 5 mins by spectrofluorimetry; procedure, shortened: as §2
[18] = biological target: Cruzipain (Trypanosoma cruzi) (UniProt P25779); experiment: Inhibition of Trypanosoma cruzi cruzain at 25 uM pre-incubated for 10 mins followed by addition of Z-Phe-Arg-aminomethylcoumarin as substrate measured after 5 mins by spectrofluorimetry; procedure, shortened: as §2

Cruzipain, sequence (P25779 whole entry): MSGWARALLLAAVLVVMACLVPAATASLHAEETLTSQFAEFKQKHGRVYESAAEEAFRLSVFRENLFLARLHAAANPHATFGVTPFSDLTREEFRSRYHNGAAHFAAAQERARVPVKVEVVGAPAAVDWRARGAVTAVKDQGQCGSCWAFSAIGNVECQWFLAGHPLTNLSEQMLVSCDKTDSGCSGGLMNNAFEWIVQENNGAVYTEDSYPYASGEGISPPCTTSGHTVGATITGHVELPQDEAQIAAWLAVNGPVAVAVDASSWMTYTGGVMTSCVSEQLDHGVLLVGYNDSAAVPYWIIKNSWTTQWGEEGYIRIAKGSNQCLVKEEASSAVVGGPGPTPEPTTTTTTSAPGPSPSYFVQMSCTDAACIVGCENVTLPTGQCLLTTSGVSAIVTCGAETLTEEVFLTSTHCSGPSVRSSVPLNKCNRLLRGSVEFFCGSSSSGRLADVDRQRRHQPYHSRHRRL

inhibition [3]	inhibition [4]	SMILES	inhibition at 10 µM (Trypanosoma cruzi [1])	inhibition at 25 µM (Trypanosoma cruzi [6])	further results
89%	64%	C=CCN1C(=O)C(CC(=O)O)S/C1=N\c1sc2c(c1C(=O)OCC)CCCC2 (stereo not given)	13.8%	5.1%	IC50 (Cruzipain): 50 µM; inhibition [2]: 42%; inhibition [5]: 47%; inhibition [7]: 44%; inhibition [8]: 50%
34%	29%	C=CCNC(=S)Nc1sc2c(c1C(=O)OC(C)C)CCCC2	37.8%	15.1%	
97%	87%	C=CCn1c(-c2ccccc2)cs/c1=N\c1sc2c(c1C(=O)OCC)CCCC2	53.1%	5.1%	IC50 (Cruzipain): 2.4 µM; IC50 (Trypanosoma cruzi [9]): 9.7 µM; inhibition [10]: 62%; viability at 24 h, 10 µM [11]: > 50%; inhibition [12]: 55%
4%	12%	CCOC(=O)c1c(NC(=S)Nc2ccccc2)sc2c1CCCC2	47%	1.6%	
77%	32%	CC(C)OC(=O)c1c(/N=C2\SC(CC(=O)O)C(=O)N2c2ccccc2)sc2c1CCCC2 (stereo not given)	43.5%	6.4%	
66%	46%	CCOC(=O)c1c(/N=C2\SC(C(=O)OCC)C(=O)N2c2ccccc2)sc2c1CCCC2 (stereo not given)	0.43%	9%	
		CC(C)C[C@H](NC(=O)[C@H]1O[C@@H]1C(=O)O)C(=O)NCCCCN=C(N)N [E-64]			IC50 (Cruzipain): 0.4 µM
86%	66%	CCOC(=O)c1c(/N=C2\SC(CC(=O)O)C(=O)N2c2ccccc2)sc2c1CCCC2 (stereo not given)	37.4%	6.4%	IC50 (Cruzipain): 121 µM; inhibition [13]: 18%; inhibition [14]: 5.4%
40%	23%	C=CCN1C(=O)CS/C1=N\c1sc2c(c1C(=O)OCC)CCCC2	17%	4.5%	
80%	52%	C=CCN1C(=O)C(CC(=O)O)S/C1=N\c1sc2c(c1C(=O)OC(C)C)CCCC2 (stereo not given)	47.2%	7.7%	IC50 (Cruzipain): 111 µM; inhibition [13]: 52.7%; inhibition [14]: 53%
72%	33%	CC(C)OC(=O)c1c(/N=C2\SCC(=O)N2c2ccccc2)sc2c1CCCC2	39.4%	27%	IC50 (Trypanosoma cruzi [9]): 6.96 µM; Activity (J774): Toxic
41%	29%	C=CCNC(=S)Nc1sc2c(c1C(=O)OCC)CCCC2	11.9%	11.9%	
74%	43%	CC(C)OC(=O)c1c(NC(=S)Nc2ccccc2)sc2c1CCCC2	59.6%	5.8%	IC50 (Trypanosoma cruzi [9]): 8.78 µM; viability at 24 h, 10 µM [11]: > 50%
		O=C(Cn1ccnc1[N+](=O)[O-])NCc1ccccc1 [BENZNIDAZOLE]	94.5%	100%	IC50 (Trypanosoma cruzi [9]): 1.17 µM
		CCOC(=O)c1c(/N=c2\scc(-c3ccccc3)n2-c2ccccc2)sc2c1CCCC2	23.6%	5.8%	inhibition [15]: 40%; inhibition [8]: 16%
82%	34%	C=CCn1c(C)c(C(=O)OCC)s/c1=N\c1sc2c(c1C(=O)OCC)CCCC2	18.3%	7.1%	IC50 (Cruzipain): 85 µM; inhibition [13]: 29%; inhibition [14]: 33%
17%	0%	CCOC(=O)c1c(/N=C2\SCC(=O)N2c2ccccc2)sc2c1CCCC2	20.1%	3.2%	
25%	13%	CC(C)OC(=O)c1c(/N=c2\scc(-c3ccccc3)n2-c2ccccc2)sc2c1CCCC2	59.5%	4.5%	IC50 (Trypanosoma cruzi [9]): 6.03 µM; viability at 24 h, 10 µM [11]: > 50%
67%	29%	C=CCn1c(-c2ccccc2)cs/c1=N\c1sc2c(c1C(=O)OC(C)C)CCCC2	36%	6.1%	
59%	18%	C=CCN1C(=O)C(C(=O)OCC)S/C1=N\c1sc2c(c1C(=O)OCC)CCCC2 (stereo not given)	30%	16.7%	
70%	45%	C=CCN1C(=O)CS/C1=N\c1sc2c(c1C(=O)OC(C)C)CCCC2	4.03%	84.1%	IC50 (Trypanosoma cruzi [16]): 10.3 µM
		C=CCn1c(C)c(C(=O)OCC)s/c1=N\c1sc2c(c1C(=O)OC(C)C)CCCC2	39.2%	6.7%	inhibition [17]: 38%; inhibition [18]: 71%
